# Measured values reported in ChEMBL document CHEMBL1122520, “Potential antitumor agents. 43. Synthesis and biological activity of dibasic 9-aminoacridine-4-carboxamides, a new class of antitumor agent” (J Med Chem, 1984).
# Key:
# L1210 = test: Concentration required for 50% reduction of counted L1210 cells upon exposure for a period of 70h; format: functional; conditions: Mus musculus, L1210, 70 h; read-out: ID50 (the source's name)
# Outline: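 L1210 leukemia cells cultured with drug for 70 h, then counted. ID50 taken as the nanomolar concentration reducing cell count to 50% of untreated controls.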
# [1] = Lipophilicity (Rm) (RP-TLC); format: physicochemical
# HCT-8 = test: Concentration required for 50% reduction of counted HCT-8 cells upon exposure for a period of 70h; format: functional; conditions: Homo sapiens, HCT-8, 70 h; read-out: ID50 (the source's name)
# Outline: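 HCT-8 human colon adenocarcinoma cells grown in Alpha MEM with glutamine for 2 days before drug addition. Drug exposure for 70 h per table footnote, with 4-day incubation stated in methods. Trypsinized cells counted electronically. ID50 = nM concentration reducing counted cells to 50% of controls.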
# [2] = Logarithmic association constant determined by ethidium displacement from DNA co-polymers (adenine & thymine)
# Outline: (§1)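 Binding constants derived from ethidium displacement from synthetic DNA copolymers, assuming competitive binding.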
# [3] = Logarithmic association constant determined by ethidium displacement from DNA co-polymers (G + C); outline: as §1
# Mus musculus [4] = organism: Mus musculus; test: Percentage increase in lifespan of treated animals over that of animals injected with tumor (10e6 P388 leukemia cells), at the optimal dose of 13.3 mg/(kg day); format: functional
# Mus musculus [5] = organism: Mus musculus; test: Percentage increase in lifespan of treated animals over that of animals injected with tumor (10e6 P388 leukemia cells), at the optimal dose of 8.9 mg/(kg day); format: functional
# [6] = pKa value for the side-chain cationic center; format: physicochemical
# Mus musculus [7] = organism: Mus musculus; test: Percentage increase in lifespan of treated animals over that of animals injected with tumor (10e6 P388 leukemia cells), at the optimal dose of 5.9 mg/(kg day); format: functional
# Mus musculus [8] = organism: Mus musculus; test: Percentage increase in lifespan of treated animals over that of animals injected with tumor (10e6 P388 leukemia cells), at the optimal dose of 250 mg/(kg day); g=No activity (ILS < 20%)
# Mus musculus [9] = organism: Mus musculus; test: Percentage increase in lifespan of treated animals over that of animals injected with tumor (10e6 P388 leukemia cells), at the optimal dose of 20 mg/(kg day); format: functional
# Mus musculus [10] = organism: Mus musculus; test: Percentage increase in lifespan of treated animals over that of animals injected with tumor (10e6 P388 leukemia cells), at the optimal dose of 30 mg/(kg day); format: functional
# Mus musculus [11] = organism: Mus musculus; test: Number of mice survived indefinitely out a group of 6; format: functional
# Mus musculus [12] = organism: Mus musculus; test: Percentage increase in lifespan of treated animals over that of animals injected with tumor (10e6 P388 leukemia cells), at the optimal dose of 30 mg/(kg day); g=No activity (ILS < 20%); format: functional, organism-based
# Mus musculus [13] = organism: Mus musculus; test: Percentage increase in lifespan of treated animals over that of animals injected with tumor (10e6 P388 leukemia cells), at the optimal dose of 40 mg/(kg day); g=No activity (ILS < 20%); format: functional, organism-based
# Mus musculus [14] = organism: Mus musculus; test: Percentage increase in lifespan of treated animals over that of animals injected with tumor (10e6 P388 leukemia cells), at the optimal dose of 8.9 mg/(kg day); g=No activity (ILS < 20%); format: functional, organism-based
# Mus musculus [15] = test: Percentage increase in lifespan of treated animals over that of animals injected with tumor (10e6 P388 leukemia cells), at the optimal dose of 50 mg/kg day); g=No activity (ILS < 20%); format: functional, organism-based; set-up: dose 50 mg/kg
# Mus musculus [16] = organism: Mus musculus; test: Percentage increase in lifespan of treated animals over that of animals injected with tumor (10e6 P388 leukemia cells), at the optimal dose of 2.6 mg/(kg day); format: functional
SMILES,IC50 (L1210) [µM],Rm [1],IC50 (HCT-8) [µM],Log K [2],Log K [3],further results
CN(C)CCCCNC(=O)c1cccc2c(N)c3ccccc3nc12,0.43,-0.89,1,7.49,7.43,–
COCCNc1c2ccccc2nc2c(C(=O)NCCN(C)C)cccc12,0.085,-0.76,0.4,6.73,7.35,ILS (Mus musculus [4]): 47%
CCNc1c2ccccc2nc2c(C(=O)NCCN(C)C)cccc12,0.094,-0.88,0.188,7.14,7.69,ILS (Mus musculus [5]): 30%
CCN(CC)CCNC(=O)c1cccc2c(N)c3ccccc3nc12,0.0055,-0.67,0.083,7.26,7.59,pKa [6]: 9.2; ILS (Mus musculus [7]): 70%
CN(C)CCCCCCNC(=O)c1cccc2c(N)c3ccccc3nc12,1.54,-0.58,1.75,7.41,7.4,–
CN(C)CCNC(=O)c1ccc2nc3ccccc3c(N)c2c1,> 2,-1,> 5,7.08,7.55,pKa [6]: 8.6; ILS (Mus musculus [8]): No activity (ILS <20%)
CCCCNc1c2ccccc2nc2c(C(=O)NCCN(C)C)cccc12,0.041,-0.34,0.15,7.1,7.69,ILS (Mus musculus [9]): 70%
CN1CCN(C(=O)c2cccc3c(N)c4ccccc4nc23)CC1,> 2,-1.29,> 1.5,6.58,6.45,–
CN(C)CCCCCNC(=O)c1cccc2c(N)c3ccccc3nc12,1.37,-0.73,1.8,7.45,7.45,–
CCCCCCNc1c2ccccc2nc2c(C(=O)NCCN(C)C)cccc12,0.065,-0.04,0.21,7,7.79,ILS (Mus musculus [10]): 88%
CCCCCNc1c2ccccc2nc2c(C(=O)NCCN(C)C)cccc12,0.043,-0.23,0.16,6.91,7.58,ILS (Mus musculus [4]): 64%
CCCNc1c2ccccc2nc2c(C(=O)NCCN(C)C)cccc12,0.046,-0.57,0.203,7.23,7.79,ILS (Mus musculus [4]): 64%
NCCNC(=O)c1cccc2c(N)c3ccccc3nc12,0.414,-1.18,1.5,7.36,7.67,ILS (Mus musculus [9]): 71%; pKa [6]: 9.1
CN(C)CCNC(=O)c1cccc2c(N)c3ccccc3nc12,–,-1.11,0.055,–,–,Survivors (Mus musculus [11]): 1
Nc1c2ccccc2nc2c(C(=O)NCCNCCO)cccc12,0.077,-1.06,1.6,7.34,7.73,ILS (Mus musculus [9]): 73%; pKa [6]: 8.5
Nc1c2ccccc2nc2c(C(=O)NCCN3CCOCC3)cccc12,1.02,-1,2,7.29,7.58,pKa [6]: 6.7; ILS (Mus musculus [12]): No activity (ILS <20%)
CN(C)CCCCCCCNC(=O)c1cccc2c(N)c3ccccc3nc12,1.18,-0.44,2,7.43,7.3,–
Nc1c2ccccc2nc2c(C(=O)NCCc3ccccn3)cccc12,1.9,-0.57,3.2,6.94,7.03,ILS (Mus musculus [13]): No activity (ILS <20%); pKa [6]: 5.9
CN(C)CCNC(=O)c1cccc2c(NCCN(C)C)c3ccccc3nc12,0.46,-1.72,1.3,7.83,8.2,ILS (Mus musculus [14]): No activity (ILS <20%)
CN(C)CCCNC(=O)c1cccc2c(N)c3ccccc3nc12,0.157,-0.93,0.52,7.51,7.6,ILS (Mus musculus [15]): No activity (ILS <20%)
Nc1c2ccccc2nc2c(C(=O)NCCN3CCCCC3)cccc12,0.102,-0.7,0.38,7.12,7.1,pKa [6]: 8.9; ILS (Mus musculus [16]): 33%
CN(C)CCNC(=O)c1cccc2c(NCCO)c3ccccc3nc12,0.484,-1.19,0.54,6.82,7.61,ILS (Mus musculus [14]): No activity (ILS <20%)
CNc1c2ccccc2nc2c(C(=O)NCCN(C)C)cccc12,0.015,-1.11,0.125,7.17,7.65,–
CN(C)CCNC(=O)c1ccc2c(N)c3ccccc3nc2c1,> 2,-1.06,> 5,7.18,7.66,–
